These results are taken from ChEMBL document CHEMBL3621107, “Ring fusion strategy for synthesis and lead optimization of sulfur-substituted anthra[1,2-c][1,2,5]thiadiazole-6,11-dione derivatives as promising scaffold of antitumor agents” (Eur J Med Chem, 2015).

In general, IC50 refers to the concentration needed to halve the response being measured. Low values mean inhibition by little substance, high ones a need for much substance.

Series [1] relates to DU-145. The series can be described thus: Cytotoxicity against human DU145 cells after 72 hrs by MTT assay. Format: functional, cell-based. To be noted: DU-145, 72 h. The method, boiled down: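 DU-145 cells grown in RPMI-1640 with 5% heat-inactivated fetal calf serum at 37 °C, 5% CO2. About 2×10^3 cells per well were seeded and incubated for 24 h. Compounds were dissolved in DMSO freshly and diluted into medium (vehicle 0.1% DMSO), then cells were exposed for 72 h. MTT was added for 3 h at 37 °C and absorbance read at 570 nm.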
(In general: Formazan colour is commonly taken as a measure of viable cells.)

Series [2] concerns PC-3. The series can be described thus: Cytotoxicity against human PC3 cells after 48 hrs by SRB assay. The settings on record: PC-3, 48 h. The format is functional, cell-based. The method in brief: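 Second-stage NCI-60 panel run by the NCI Developmental Therapeutics Program, covering nine tumour subpanels. Five concentrations were tested: 0.01, 0.1, 1, 10 and 100 μM. Percentage growth at each level was plotted against log10 drug concentration. GI50, TGI and LC50 were read from these dose-response curves. Subpanel MID values were divided into the full-panel MID to give selectivity ratios.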

The nature of series [3]: Cytotoxicity against human SV-HUC1 cells assessed as survival rate after 72 hrs by MTT assay. Format: cell-based. The settings on record: sv-huc1, 72 h. The method in brief:
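SV-HUC-1 cells grown in Ham's F-12K with 5% heat-inactivated fetal calf serum, 37 °C, 5% CO2. About 2×10^3 cells/well plated for 24 h, then a range of compound concentrations (DMSO stock diluted into medium; vehicle 0.1% DMSO) for 72 h. MTT added for 3 h at 37 °C; absorbance 570 nm.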

A short description of series [4]: Cytotoxicity against human RWPE1 cells assessed as survival rate after 72 hrs by MTT assay. Format: cell-based, RWPE-1. To be noted: rwpe-1, 72 h. The method in brief: (§1)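 About 2×10^3 cells/well preincubated 24 h at 37 °C, 5% CO2. Compound freshly dissolved in DMSO, diluted into complete medium and added at various concentrations (vehicle 0.1% DMSO) for 72 h. MTT added for 3 h at 37 °C, absorbance read at 570 nm, survival rate derived.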

A short description of series [5]: Cytotoxicity against human WPMY-1cells assessed as survival rate after 72 hrs by MTT assay. Format: cell-based. To be noted: wpmy-1, 72 h. The method, boiled down: as §1

With `O=C1c2ccccc2C(=O)c2c1cc(Sc1cccc(F)c1)c1nsnc21`, the IC50 in series [1] turned out to be 12.7 µM; in series [2], 8.82 µM.

`O=C1c2ccccc2C(=O)c2c1cc(Sc1ccccc1Cl)c1nsnc21`: the IC50 in series [1] and in series [2] was over 15 µM each time.

On to `CCCSc1cc2c(c3nsnc13)C(=O)c1ccccc1C2=O`, for which the IC50 in series [1] was found to be 2.55 µM; in series [2] it was 5.39 µM.

As for `CCc1ccccc1Sc1cc2c(c3nsnc13)C(=O)c1ccccc1C2=O`, the IC50 in series [1] and in series [2] was over 15 µM throughout.

On to `Cc1ccc(Sc2cc3c(c4nsnc24)C(=O)c2ccccc2C3=O)cc1C`, for which the figures for the concentration for half-maximal inhibition (IC50) in series [1] and in series [2] were 14.1 µM and over 15 µM, respectively.

As for `CCc1ccc(Sc2cc3c(c4nsnc24)C(=O)c2ccccc2C3=O)cc1`, the half-maximal inhibitory concentration (IC50) is 2.52 µM in series [1] and 7.5 µM in series [2].

Regarding `O=C1c2ccccc2C(=O)c2c1cc(SCc1ccccc1Cl)c1nsnc21`, the IC50 in series [1] was determined as 6.38 µM; in series [2] it was 5.48 µM.

Turning to `O=C1c2ccccc2C(=O)c2c1cc(Sc1cccc(Br)c1)c1nsnc21`, the IC50 came out at 10.7 µM in series [1] and 12.4 µM in series [2].

Consider `CC(C)c1ccccc1Sc1cc2c(c3nsnc13)C(=O)c1ccccc1C2=O`, for which the IC50 was 14.6 µM in series [1] and over 15 µM in series [2].

For the compound `O=C1c2ccccc2C(=O)c2c1cc(Sc1ccccc1F)c1nsnc21`, the results for the IC50 in series [1] and in series [2] were 7.64 µM and over 15 µM, respectively.

Regarding `CC(C)c1ccc(Sc2cc3c(c4nsnc24)C(=O)c2ccccc2C3=O)cc1`, the IC50 in series [1] is 13.8 µM; in series [2] it was over 15 µM.

Regarding `Cc1ccc(C)c(Sc2cc3c(c4nsnc24)C(=O)c2ccccc2C3=O)c1`, the IC50 in series [1] turned out to be 12 µM; in series [2] it was 7.44 µM.

For the compound `COc1cccc2c1C(=O)c1c(O)c3c(c(O)c1C2=O)C[C@@](O)(C(=O)CO)C[C@@H]3O[C@H]1C[C@H](N)[C@H](O)[C@H](C)O1` [DOXORUBICIN], the Activity entry in series [3], in series [4] and in series [5] was “Toxic” in each case.

Turning to `O=C1c2ccccc2C(=O)c2c1cc(SCCc1ccccc1)c1nsnc21`, the IC50 is 9.65 µM in series [1] and over 15 µM in series [2].

In the case of `CC(C)(C)c1ccc(CSc2cc3c(c4nsnc24)C(=O)c2ccccc2C3=O)cc1`, the IC50 in series [1] is 3.66 µM; in series [2], 9.5 µM.

In the case of `O=C1c2ccccc2C(=O)c2c1cc(Sc1ccc(Br)cc1)c1nsnc21`, the values for the half-maximal inhibitory concentration (IC50) in series [1] and in series [2] were 13.3 µM and over 15 µM, respectively.

As to `Cc1ccc(Sc2cc3c(c4nsnc24)C(=O)c2ccccc2C3=O)cc1`, the IC50 in series [1] and in series [2] was over 15 µM throughout.

Take `CC(C)(C)c1ccc(Sc2cc3c(c4nsnc24)C(=O)c2ccccc2C3=O)cc1`: the values for the IC50 in series [1] and in series [2] were 8.38 µM and over 15 µM, respectively.

In the case of `Cc1cccc(Sc2cc3c(c4nsnc24)C(=O)c2ccccc2C3=O)c1`, the IC50 in series [1] and in series [2] was over 15 µM in each case.

Take `O=C1c2ccccc2C(=O)c2c1cc(Sc1cc(Cl)c(Cl)cc1Cl)c1nsnc21`: the IC50 in series [1] and in series [2] was over 15 µM in each case.

Regarding `COc1ccccc1Sc1cc2c(c3nsnc13)C(=O)c1ccccc1C2=O`, the results for the IC50 in series [1] and in series [2] were 12.9 µM and over 15 µM, respectively.

Take `O=C1c2ccccc2C(=O)c2c1cc(Sc1ccc(F)cc1)c1nsnc21`: the IC50 in series [1] came to 11.1 µM; in series [2], 6.7 µM.
